Experimental data taken from ChEMBL document CHEMBL2062401, “New pyrimido[5,4-e]pyrrolo[1,2-c]pyrimidines: synthesis, 2D-QSAR, anti-inflammatory, analgesic and ulcerogenicity studies” (Eur J Med Chem, 2012).

Experiments:
Rattus norvegicus [1] = assay: Antiinflammatory activity in Wistar albino rat assessed as inhibition of carrageenan-induced paw edema at 0.029 mmol/kg, po dosed 1 hr before carrageenan challenge measured 1 hr post carrageenan-induced inflammation; format: functional
Outline: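 Wistar albino rats of both sexes, 120–150 g, six per group, food withdrawn the day before. Given orally 0.029 mmol/kg in saline with a few drops of Tween 80, by stomach tube, 1 h before subplantar s.c. carrageenan (0.1 ml of 1%) into the right hind paw. Paw thickness measured at 1, 2, 3 and 4 h against baseline. % inhibition = 100 × (1 − Vt/Vc).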

Rattus norvegicus [2] = assay: Gastrointestinal toxicity in Wistar albino rat assessed as incidence of stomach ulceration at 0.029 mmol/kg, po; format: organism-based; conditions: in vivo
Outline: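 Rats given single oral dose suspended in saline with few drops Tween 80 (groups of 6); killed under deep ether anaesthesia 5 h after treatment; stomach opened along greater curvature and examined for lesions or bleeding; ulceration expressed as number of rats affected per group.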

Mus musculus [3] = assay: Analgesic activity in Swiss albino mouse assessed as inhibition of acetic acid-induced writhing at 0.029 mmol/kg. po dosed 1 hr before acetic acid challenge and measured during 30 mins post acetic acid challenge; format: functional
Outline: (§1)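 Swiss albino mice of either sex, 18–22 g, six per group. Oral suspension at 0.029 mmol/kg given 1 h before 0.3 ml of 1% acetic acid i.p. Contractions counted for 30 min, starting 5 min after injection. % protection = (n − n')/n × 100 against control writhing. Potency% = % inhibition of test / % inhibition of indomethacin × 100. Mean ± SEM, ANOVA with post hoc test.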

Mus musculus [4] = assay: Analgesic activity in Swiss albino mouse assessed as inhibition of acetic acid-induced writhing at 0.029 mmol/kg. po dosed 1 hr before acetic acid challenge and measured during 30 mins post acetic acid challenge relative to indomethacin; format: functional; conditions: read-out: INH; outline: as §1
[5] = Lipophilicity, log P of the compound; format: physicochemical; conditions: octanol/water
Rattus norvegicus [6] = assay: Antiinflammatory activity in Wistar albino rat assessed as inhibition of carrageenan-induced paw edema at 0.029 mmol/kg, po dosed 1 hr before carrageenan challenge measured 2 hrs post carrageenan-induced inflammation
Rattus norvegicus [7] = assay: Antiinflammatory activity in Wistar albino rat assessed as inhibition of carrageenan-induced paw edema at 0.029 mmol/kg, po dosed 1 hr before carrageenan challenge measured 3 hrs post carrageenan-induced inflammation
Rattus norvegicus [8] = assay: Antiinflammatory activity in Wistar albino rat assessed as inhibition of carrageenan-induced paw edema at 0.029 mmol/kg, po dosed 1 hr before carrageenan challenge measured 4 hrs post carrageenan-induced inflammation

Compound | inhibition in vivo at 29 µmol/kg (Rattus norvegicus [1]) [%] | Activity (Rattus norvegicus [2]) | inhibition in vivo at 29 µmol/kg (Mus musculus [3]) [%] | writhing inhibition relative to indomethacin (potency %) at 29 µmol/kg (Mus musculus [4]) [%] | logP [5] | inhibition in vivo at 29 µmol/kg (Rattus norvegicus [6]) [%] | inhibition in vivo at 29 µmol/kg (Rattus norvegicus [7]) [%] | inhibition in vivo at 29 µmol/kg (Rattus norvegicus [8]) [%]
CCOC(=O)C/C(C)=N/NC(=O)c1nc2c(c(=O)[nH]1)C1CCCN1C(=O)N2c1ccccc1 (stereo not drawn) | 45 | Non-toxic | 1.17 | 1.77 | 1.28 | 41 | 47 | 52
Cc1cc(C)n(C(=O)c2nc3c(c(=O)[nH]2)C2CCCN2C(=O)N3c2ccccc2)n1 (stereo not drawn) | 58 | Non-toxic | 62.1 | 94 | 1.46 | 57 | 65 | 67
NNC(=O)c1nc2c(c(=O)[nH]1)C1CCCN1C(=O)N2c1ccccc1 (stereo not drawn) | 56 | Toxic | 32.2 | 48.7 | -0.487 | 45 | 50 | 56
CC(C)=NNC(=O)c1nc2c(c(=O)[nH]1)C1CCCN1C(=O)N2c1ccccc1 (stereo not drawn) | 26 | Non-toxic | 58.8 | 89 | – | 23 | 35 | 36
COc1ccc(/C=N/NC(=O)c2nc3c(c(=O)[nH]2)C2CCCN2C(=O)N3c2ccccc2)cc1 (stereo not drawn) | 51 | Non-toxic | 71.8 | 109 | 2.76 | 21 | 44 | 47
O=C(NN=C(c1ccccc1)c1ccccc1)c1nc2c(c(=O)[nH]1)C1CCCN1C(=O)N2c1ccccc1 (stereo not drawn) | 44 | Non-toxic | 81.9 | 124 | 5.52 | 51 | 51 | 53
C/C(=N\NC(=O)c1nc2c(c(=O)[nH]1)C1CCCN1C(=O)N2c1ccccc1)c1ccc(Cl)cc1 (stereo not drawn) | 43 | Toxic | 62.1 | 94 | 3.29 | 50 | 51 | 57
Cc1cc(=O)n(C(=O)c2nc3c(c(=O)[nH]2)C2CCCN2C(=O)N3c2ccccc2)[nH]1 (stereo not drawn) | 57 | Non-toxic | 61 | 92.2 | 0.772 | 34 | 57 | 62
O=C(N/N=C/c1ccccc1)c1nc2c(c(=O)[nH]1)C1CCCN1C(=O)N2c1ccccc1 (stereo not drawn) | 68 | Toxic | 57.6 | 87.2 | 3.35 | 41 | 53 | 50
C/C(=N\NC(=O)c1nc2c(c(=O)[nH]1)C1CCCN1C(=O)N2c1ccccc1)c1ccccc1 (stereo not drawn) | 61 | Toxic | 67.5 | 102 | 3.28 | 44 | 53 | 61
O=C(O)c1nc2c(c(=O)[nH]1)C1CCCN1C(=O)N2c1ccccc1 (stereo not drawn) | 68 | Toxic | 64.7 | 97.8 | 0.661 | 56 | 66 | 72
Nc1cc(=O)[nH]n1C(=O)c1nc2c(c(=O)[nH]1)C1CCCN1C(=O)N2c1ccccc1 (stereo not drawn) | 50 | Non-toxic | 70.3 | 106 | 0.517 | 20 | 45 | 50
COc1ccc(/C=N/NC(=O)c2nc3c(c(=O)[nH]2)C2CCCN2C(=O)N3c2ccccc2)cc1O (stereo not drawn) | 18 | Non-toxic | 43.8 | 66.2 | 2.42 | 15 | 46 | 46
O=C(N/N=C/c1ccc(Cl)cc1)c1nc2c(c(=O)[nH]1)C1CCCN1C(=O)N2c1ccccc1 (stereo not drawn) | 54 | Non-toxic | 34.8 | 52.7 | 3.36 | 32 | 44 | 38
CCOC(=O)c1nc2c(c(=O)[nH]1)C1CCCN1C(=O)N2c1ccccc1 (stereo not drawn) | 71 | Non-toxic | 29.4 | 44.5 | 2.02 | 67 | 68 | 66
O=C(N/N=C/c1ccccc1O)c1nc2c(c(=O)[nH]1)C1CCCN1C(=O)N2c1ccccc1 (stereo not drawn) | 53 | Toxic | 68.9 | 104 | 2.46 | 34 | 46 | 47
CCO/C=N/NC(=O)c1nc2c(c(=O)[nH]1)C1CCCN1C(=O)N2c1ccccc1 (stereo not drawn) | 47 | Non-toxic | 24.9 | 37.7 | 1.44 | 55 | 64 | 55
O=C1CC(O)=NN1C(=O)c1nc2c(c(=O)[nH]1)C1CCCN1C(=O)N2c1ccccc1 (stereo not drawn) | 68 | Non-toxic | 61.9 | 93.6 | 0.693 | 44 | 49 | 65
